Source: ChEMBL document CHEMBL3046946, “Design, synthesis, and insecticidal activities of new N-benzoyl-N'-phenyl-N'-sulfenylureas” (2009)
Converted amounts (≈) assume the structure as drawn.

Legend:
Assay type in all cases: functional
[1] = test system: Mythimna separata; assay: Insecticidal activity against fourth-instar larval stage of Mythimna separata (Oriental armyworm) in compound-pretreated corn leaves assessed as mortality at 1 mg/l at 25 +/-1degC after 4 days
[2] = test system: Mythimna separata; assay: Insecticidal activity against fourth-instar larval stage of Mythimna separata (Oriental armyworm) in compound-pretreated corn leaves assessed as mortality at 0.25 mg/l at 25 +/-1degC after 4 days
[3] = test system: Mythimna separata; assay: Insecticidal activity against fourth-instar larval stage of Mythimna separata (Oriental armyworm) in compound-pretreated corn leaves assessed as mortality at 0.5 mg/l at 25 +/-1degC after 4 days
[4] = test system: Mythimna separata; assay: Insecticidal activity against fourth-instar larval stage of Mythimna separata (Oriental armyworm) in compound-pretreated corn leaves assessed as mortality at 40 mg/l at 25 +/-1degC after 4 days
[5] = test system: Culex pipiens pallens; assay: Insecticidal activity against fourth-instar larval stage of Culex pipiens pallens (mosquito) assessed as mortality at 0.01 mg/l at 25 +/-1degC after 8 days; details: 192 h
In short: (§1)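 Compounds dissolved in acetone, then diluted with distilled water to the test concentrations. Twenty fourth-instar larvae were placed in 10 mL of each test solution and reared for 8 days. Mortality was scored on a 0–100 scale, where 0 is no activity and 100 is total kill.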

[6] = test system: Mythimna separata; assay: Insecticidal activity against fourth-instar larval stage of Mythimna separata (Oriental armyworm) in compound-pretreated corn leaves assessed as mortality at 50 mg/l at 25 +/-1degC after 4 days
[7] = test system: Mythimna separata; assay: Insecticidal activity against fourth-instar larval stage of Mythimna separata (Oriental armyworm) in compound-pretreated corn leaves assessed as mortality at 200 mg/l at 25 +/-1degC after 4 days
[8] = test system: Mythimna separata; assay: Insecticidal activity against fourth-instar larval stage of Mythimna separata (Oriental armyworm) in compound-pretreated corn leaves assessed as mortality at 100 mg/l at 25 +/-1degC after 4 days
[9] = test system: Culex pipiens pallens; assay: Insecticidal activity against fourth-instar larval stage of Culex pipiens pallens (mosquito) assessed as mortality at 2.5 mg/l at 25 +/-1degC after 8 days; details: 192 h; in short: as §1
[10] = test system: Culex pipiens pallens; assay: Insecticidal activity against fourth-instar larval stage of Culex pipiens pallens (mosquito) assessed as mortality at 1 mg/l at 25 +/-1degC after 8 days; details: 192 h; in short: as §1
[11] = test system: Culex pipiens pallens; assay: Insecticidal activity against fourth-instar larval stage of Culex pipiens pallens (mosquito) assessed as mortality at 5 mg/l at 25 +/-1degC after 8 days; details: 192 h; in short: as §1
[12] = test system: Spodoptera exigua; assay: Insecticidal activity against third-instar larval stage of Spodoptera exigua in cabbage leaves assessed as mortality at 25 +/-1degC treated for 5 secs before larval infestation measured after 4 days by leaf dip method; details: foliar, 96 h
In short: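 Leaf-dip assay. Fresh cabbage leaf disks (1.8 cm diameter) were dipped in test solution for 5 s before larvae were added. LC50 was calculated by Finney probit analysis of the mortality regression lines.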

[13] = test system: Plutella xylostella; assay: Insecticidal activity against larvae of Plutella xylostella (diamondback moth) in cabbage leaves assessed as mortality at 25 +/-1degC treated for 5 secs before larval infestation measured after 4 days by leafdip method; details: 96 h
In short: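 Leaf-dip assay. Cabbage leaf disks (1.8 cm diameter) were dipped in test solution for 5 s, air-dried, and placed in tubes lined with filter paper. Ten second-instar larvae were added per tube. Percent mortality was read 4 days after treatment, in triplicate. LC50 was derived by Finney probit analysis of the mortality regression lines.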

[14] = test system: Culex pipiens pallens; assay: Insecticidal activity against fourth-instar larval stage of Culex pipiens pallens (mosquito) assessed as mortality at 0.005 mg/l at 25 +/-1degC after 8 days; details: 192 h; in short: as §1
[15] = test system: Culex pipiens pallens; assay: Insecticidal activity against fourth-instar larval stage of Culex pipiens pallens (mosquito) assessed as mortality at 0.0025 mg/l at 25 +/-1degC after 8 days; details: 192 h; in short: as §1
[16] = test system: Mythimna separata; assay: Insecticidal activity against fourth-instar larval stage of Mythimna separata (Oriental armyworm) in compound-pretreated corn leaves assessed as mortality at 2.5 mg/l at 25 +/-1degC after 4 days

| SMILES | mortality at 1 µg/mL [1] [%] | mortality at 0.25 µg/mL [2] [%] | mortality at 0.5 µg/mL [3] [%] | mortality at 0.01 µg/mL [5] [%] | mortality at 0.005 µg/mL [14] [%] | further results |
| --- | --- | --- | --- | --- | --- | --- |
| O=C(NC(=O)N(SN(C(=O)NC(=O)c1c(F)cccc1F)c1ccc(OC(F)(F)F)cc1)c1ccc(OC(F)(F)F)cc1)c1c(F)cccc1F | 100 | 20 | 55 | – | – | – |
| O=C(NC(=O)N(SNc1ccc(C(F)(F)F)cc1)c1ccc(C(F)(F)F)cc1)c1c(F)cccc1F | 100 | 45 | 80 | – | – | – |
| O=C(NC(=O)N(SSN(C(=O)NC(=O)c1c(F)cccc1F)c1ccc(OC(F)(F)F)cc1)c1ccc(OC(F)(F)F)cc1)c1c(F)cccc1F | 100 | 20 | 50 | – | – | – |
| CCOC(=O)CCN(Cc1ccccc1)SN(C(=O)NC(=O)c1c(F)cccc1F)c1ccc(OC(F)(F)F)cc1 | 100 | – | – | 100 | – | mortality at 40 µg/mL [4]: 0.0025% |
| CCOC(=O)CCN(Cc1ccccc1)SN(C(=O)NC(=O)c1c(F)cccc1F)c1ccccc1 | – | – | – | – | – | mortality at 50 µg/mL [6]: 30%; mortality at 200 µg/mL [7]: 70%; mortality at 100 µg/mL [8]: 40%; mortality at 2.5 µg/mL [9]: 60%; mortality at 1 µg/mL [10]: 20%; mortality at 5 µg/mL [11]: 100% |
| O=C(NC(=O)N(SSNc1ccc(OC(F)(F)F)cc1)c1ccc(OC(F)(F)F)cc1)c1ccccc1Cl | 100 | 30 | 60 | – | – | – |
| O=C(NC(=O)N(SSNc1ccc(C(F)(F)F)cc1)c1ccc(C(F)(F)F)cc1)c1c(F)cccc1F | 100 | 10 | 70 | – | – | – |
| O=C(NC(=O)N(SSN(C(=O)NC(=O)c1c(F)cccc1F)c1ccc(OC(F)(F)F)cc1)c1ccc(OC(F)(F)F)cc1)c1ccccc1Cl | 100 | 0 | 40 | – | – | – |
| O=C(NC(=O)N(SNc1ccc(Cl)cc1)c1ccc(Cl)cc1)c1c(F)cccc1F | 100 | 0 | 70 | – | – | – |
| O=C(NC(=O)N(SNc1ccc(OC(F)(F)F)cc1)c1ccc(OC(F)(F)F)cc1)c1c(F)cccc1F | 100 | 40 | 90 | – | – | – |
| O=C(NC(=O)N(SN(C(=O)NC(=O)c1c(F)cccc1F)c1ccc(OC(F)(F)F)cc1)c1ccc(OC(F)(F)F)cc1)c1ccccc1Cl | 100 | 50 | 95 | – | – | LC50 [12]: 31.4 µg/mL (≈ 42 µM); LC50 [13]: 40.1 µg/mL (≈ 53.6 µM) |
| O=C(NC(=O)N(SN1CCCCC1)c1ccccc1)c1c(F)cccc1F | – | – | – | – | – | mortality at 50 µg/mL [6]: 0%; mortality at 200 µg/mL [7]: 90%; mortality at 100 µg/mL [8]: 40%; mortality at 2.5 µg/mL [9]: 70%; mortality at 1 µg/mL [10]: 0%; mortality at 5 µg/mL [11]: 100% |
| CCOC(=O)CCN(Cc1ccccc1)SN(C(=O)NC(=O)c1c(F)cccc1F)c1ccc(Cl)cc1 | 100 | 30 | 50 | 60 | 0 | – |
| CCN(CC)SN(C(=O)NC(=O)c1c(F)cccc1F)c1ccccc1 | – | – | – | – | – | mortality at 50 µg/mL [6]: 20%; mortality at 200 µg/mL [7]: 70%; mortality at 100 µg/mL [8]: 40%; mortality at 2.5 µg/mL [9]: 100%; mortality at 1 µg/mL [10]: 30%; mortality at 5 µg/mL [11]: 100% |
| CCN(CC)SN(C(=O)NC(=O)c1c(F)cccc1F)c1ccc(OC(F)(F)F)cc1 | 100 | 60 | 100 | 100 | 100 | mortality at 0.0025 µg/mL [15]: 40% |
| O=C(NC(=O)N(SSNc1ccc(C(F)(F)F)cc1)c1ccc(C(F)(F)F)cc1)c1ccccc1Cl | 70 | 0 | 60 | – | – | mortality at 2.5 µg/mL [16]: 100% |
| CCN(CC)SN(C(=O)NC(=O)c1c(F)cccc1F)c1ccc(Cl)cc1 | 100 | 20 | 70 | 100 | 10 | mortality at 0.0025 µg/mL [15]: 10% |
| O=C(NC(=O)c1c(F)cccc1F)Nc1ccc(Cl)cc1 [DIFLUBENZURON] | 100 | 45 | 100 | 100 | 50 | mortality at 0.0025 µg/mL [15]: 10% |
| O=C(NC(=O)N(SN1CCOCC1)c1ccc(Cl)cc1)c1c(F)cccc1F | 100 | 80 | 100 | 100 | 30 | mortality at 0.0025 µg/mL [15]: 0% |
| O=C(NC(=O)N(SSN(C(=O)NC(=O)c1ccccc1Cl)c1ccc(OC(F)(F)F)cc1)c1ccc(OC(F)(F)F)cc1)c1ccccc1Cl | 85 | 10 | 60 | – | – | mortality at 2.5 µg/mL [16]: 100% |
| O=C(NC(=O)N(SSNc1ccc(OC(F)(F)F)cc1)c1ccc(OC(F)(F)F)cc1)c1c(F)cccc1F | 100 | 30 | 90 | – | – | – |
| O=C(NC(=O)N(SN(C(=O)NC(=O)c1c(F)cccc1F)c1ccc(Cl)cc1)c1ccc(Cl)cc1)c1c(F)cccc1F | 100 | 25 | 85 | – | – | – |
| O=C(NC(=O)N(SN1CCCCC1)c1ccc(OC(F)(F)F)cc1)c1c(F)cccc1F | 100 | 50 | 100 | 100 | 100 | mortality at 0.0025 µg/mL [15]: 75% |
| O=C(NC(=O)N(SN1CCOCC1)c1ccc(OC(F)(F)F)cc1)c1c(F)cccc1F | 100 | 80 | 100 | 100 | 100 | LC50 [12]: 21.4 µg/mL (≈ 44.9 µM); mortality at 0.0025 µg/mL [15]: 20%; LC50 [13]: 45.1 µg/mL (≈ 94.5 µM) |
| O=C(NC(=O)N(SN1CCCCC1)c1ccc(Cl)cc1)c1c(F)cccc1F | 100 | 20 | 100 | 90 | 0 | mortality at 0.0025 µg/mL [15]: 0% |
| O=C(NC(=O)c1ccccc1Cl)Nc1ccc(OC(F)(F)F)cc1 [TRIFLUMURON] | 95 | 20 | 40 | – | – | LC50 [12]: 12 µg/mL (≈ 33.5 µM); LC50 [13]: 49.3 µg/mL (≈ 137 µM); mortality at 2.5 µg/mL [16]: 100% |
